According to ChEMBL document CHEMBL1671618, “Functional cloning and characterization of the multidrug efflux pumps NorM from Neisseria gonorrhoeae and YdhE from Escherichia coli” (Antimicrob Agents Chemother, 2008):
Values after ≈ are worked out from the molar mass of the structure shown. Active and inactive are the calls of the source. The calls are words filed in the database; no cut-off is given here.

Experiments:
[1] = Binding affinity to Neisseria gonorrhoeae FA19 multidrug efflux protein NorM […] using Scatchard plot in presence of 0.02% DDM surfactant by fluorescence polarization assay
[2] = Binding affinity to Neisseria gonorrhoeae FA19 multidrug efflux protein NorM expressed in Escherichia coli AG100AX at pH 8.5 by fluorescence polarization assay
Procedure, shortened: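 Rhodamine 6G (1 μM) binding to purified DDM-solubilized His6-NorM, measured by steady-state fluorescence polarization across pH 5.8 to 8.5. Excitation 527 nm, emission 550 nm, 25°C, 5-min equilibration per titration point. KD fitted at each pH.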

Escherichia coli [3] = assay: Antimicrobial activity against AcrAB-deficient Escherichia coli AG100AX harboring pBAD plasmid after 18 to 24 hrs by two fold dilution method; format: functional
Procedure, shortened: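 Twofold agar dilution on LB agar containing the antimicrobial, inoculum 10⁴ CFU/spot. Growth was scored after 18–24 h at 37°C, and each MIC determination was repeated at least four times.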

[4] = molecular target: T1, Multidrug resistance protein MdtK (Escherichia coli (strain K12), UniProt P37340); assay: Binding affinity to purified detergent-solubilized Escherichia coli K-12 multidrug efflux protein YdhE by equilibrium dialysis method
T1 sequence (P37340 whole entry): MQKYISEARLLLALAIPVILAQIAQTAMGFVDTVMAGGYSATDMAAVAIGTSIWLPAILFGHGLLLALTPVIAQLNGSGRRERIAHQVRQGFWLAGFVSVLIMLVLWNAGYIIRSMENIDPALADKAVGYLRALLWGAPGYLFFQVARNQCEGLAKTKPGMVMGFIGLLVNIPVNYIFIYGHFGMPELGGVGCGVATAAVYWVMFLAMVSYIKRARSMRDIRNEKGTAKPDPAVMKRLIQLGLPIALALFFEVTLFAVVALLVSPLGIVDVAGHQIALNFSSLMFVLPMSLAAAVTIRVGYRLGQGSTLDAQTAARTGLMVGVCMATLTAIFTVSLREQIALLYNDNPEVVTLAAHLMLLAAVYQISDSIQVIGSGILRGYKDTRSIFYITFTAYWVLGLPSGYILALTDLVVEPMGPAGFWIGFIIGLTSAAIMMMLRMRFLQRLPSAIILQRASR
Procedure, shortened: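 YdhE carried a C-terminal His6 tag and was overproduced in E. coli TOP10 by L-arabinose induction. It was solubilized in 1% DDM, then purified by Ni2+-affinity and G-200 sizing in 20 mM HEPES-NaOH pH 7.5 with 0.02% DDM. Purity was >90% by SDS-PAGE. Rhodamine 6G binding was measured by equilibrium dialysis to give the KD and the binding stoichiometry.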

[5] = Binding affinity to Neisseria gonorrhoeae FA19 multidrug efflux protein NorM expressed in Escherichia coli AG100AX in presence of 0.02% DDM surfactant by fluorescence polarization assay
[6] = molecular target: T1, Multidrug resistance protein MdtK; assay: Binding affinity to Escherichia coli K-12 multidrug efflux protein YdhE […] in presence of 0.02% DDM surfactant by fluorescence polarization assay
Escherichia coli [7] = assay: Antimicrobial activity against AcrAB-deficient Escherichia coli AG100AX harboring pBADomegaydhE plasmid containing Escherichia coli multidrug efflux pump YdhE after 18 to 24 hrs by two fold dilution method; format: functional
Escherichia coli [8] = assay: Antimicrobial activity against AcrAB-deficient Escherichia coli AG100AX harboring pBADomeganorM plasmid containing Neisseria gonorrhoeae multidrug efflux pump NorM after 18 to 24 hrs by two fold dilution method; format: functional
[9] = molecular target: T2, Multidrug efflux pump subunit AcrB (Escherichia coli (strain K12), UniProt P31224); assay: Binding affinity to Escherichia coli K-12 multidrug efflux protein AcrB at pH 8.4 by equilibrium dialysis method
T2 sequence (P31224 whole entry): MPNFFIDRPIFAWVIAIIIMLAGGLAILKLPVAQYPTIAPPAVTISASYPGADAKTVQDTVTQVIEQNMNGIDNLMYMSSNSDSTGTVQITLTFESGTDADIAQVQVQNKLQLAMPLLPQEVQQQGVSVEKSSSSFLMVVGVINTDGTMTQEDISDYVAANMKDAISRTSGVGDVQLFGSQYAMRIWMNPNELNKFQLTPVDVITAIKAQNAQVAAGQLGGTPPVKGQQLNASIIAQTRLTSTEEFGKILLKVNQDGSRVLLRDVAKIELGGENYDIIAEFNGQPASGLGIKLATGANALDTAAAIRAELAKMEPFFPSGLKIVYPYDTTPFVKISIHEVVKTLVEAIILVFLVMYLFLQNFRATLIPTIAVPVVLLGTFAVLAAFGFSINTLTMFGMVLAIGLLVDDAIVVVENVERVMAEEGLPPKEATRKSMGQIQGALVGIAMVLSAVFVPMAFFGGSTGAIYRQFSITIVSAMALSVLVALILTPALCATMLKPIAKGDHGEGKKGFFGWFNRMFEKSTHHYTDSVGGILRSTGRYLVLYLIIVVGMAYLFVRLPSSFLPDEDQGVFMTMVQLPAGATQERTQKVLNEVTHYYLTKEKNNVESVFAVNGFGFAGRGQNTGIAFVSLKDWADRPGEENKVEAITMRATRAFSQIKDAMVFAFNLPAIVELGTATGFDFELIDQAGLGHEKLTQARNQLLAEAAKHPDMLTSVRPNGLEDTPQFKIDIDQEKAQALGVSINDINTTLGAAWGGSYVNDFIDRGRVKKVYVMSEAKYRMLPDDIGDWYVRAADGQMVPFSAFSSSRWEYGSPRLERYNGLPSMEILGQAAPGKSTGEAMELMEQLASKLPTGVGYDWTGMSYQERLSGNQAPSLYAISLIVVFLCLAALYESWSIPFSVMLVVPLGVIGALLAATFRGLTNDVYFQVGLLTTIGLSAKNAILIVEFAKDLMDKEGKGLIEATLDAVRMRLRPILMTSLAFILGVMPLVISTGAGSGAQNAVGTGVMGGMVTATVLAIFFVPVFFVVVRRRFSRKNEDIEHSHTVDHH

[10] = Binding affinity to Neisseria gonorrhoeae FA19 multidrug efflux protein NorM expressed in Escherichia coli AG100AX in presence of => 100 mM NaCl by fluorescence polarization assay
Procedure, shortened: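 NaCl at 100 to 400 mM added to rhodamine 6G (1 μM) binding mixtures with purified His6-NorM in 20 mM HEPES-NaOH pH 7.5, 0.02% DDM.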

Neisseria gonorrhoeae [11] = assay: Activity of Neisseria gonorrhoeae FA19 multidrug efflux protein NorM expressed in Escherichia coli AG100AX assessed as reduction in compound accumulation in presence of 100 mM NaCl by fluorimetric assay
Procedure, shortened: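 Arabinose-induced (0.01%) AG100AX cells at OD600 1.0 were held in 0.1 M Tris-HCl pH 7.0 with ethidium bromide (20 μg/ml final), then 100 mM NaCl, or KCl for comparison, was added. At each time point a 1-ml sample was centrifuged at 4°C and washed, and fluorescence read at ex 500/em 580 nm.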

[12] = molecular target: T3, Multidrug resistance protein MdtK (Escherichia coli (strain K12)) (UniProt P37340); assay: Activity of Escherichia coli K-12 multidrug efflux protein YdhE expressed in Escherichia coli AG100AX assessed as reduction in compound accumulation by fluorimetric assay
T3 sequence (whole entry): T1 sequence (P37340 whole entry)
Procedure, shortened: (§1)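 AG100AX cells carrying the pBAD-based plasmid were grown in LB with 0.01% L-arabinose at 37°C to OD600 1.0, washed, and resuspended to OD600 1.0 in 0.1 M Tris-HCl pH 7.0. Norfloxacin (100 μM final) or ethidium bromide (20 μg/ml final) was added and samples taken over time. CCCP (100 μM final) was added at 15 min. After a further 15 min, CCCP was removed and cells re-energized with 0.4% glucose. Maximum fluorescence was normalized to 100%.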

Neisseria gonorrhoeae [13] = assay: Activity of Neisseria gonorrhoeae FA19 multidrug efflux protein NorM expressed in Escherichia coli AG100AX assessed as reduction in compound accumulation by fluorimetric assay; procedure, shortened: as §1
Neisseria gonorrhoeae [14] = assay: Inhibition of Neisseria gonorrhoeae FA19 multidrug efflux protein NorM expressed in Escherichia coli AG100AX assessed as increase in ethidium bromide accumulation at 100 uM after 15 mins by fluorimetric assay; procedure, shortened: as §1
[15] = molecular target: T3, Multidrug resistance protein MdtK (Escherichia coli (strain K12)); assay: Inhibition of Escherichia coli K-12 multidrug efflux protein YdhE expressed in Escherichia coli AG100AX assessed as assessed as increase in Norfloxacin accumulation at 100 uM after 15 mins by fluorimetric assay; procedure, shortened: as §1
Neisseria gonorrhoeae [16] = assay: Inhibition of Neisseria gonorrhoeae FA19 multidrug efflux protein NorM expressed in Escherichia coli AG100AX assessed as increase in Norfloxacin accumulation at 100 uM after 15 mins by fluorimetric assay; procedure, shortened: as §1
[17] = molecular target: T3, Multidrug resistance protein MdtK (Escherichia coli (strain K12)); assay: Inhibition of Escherichia coli K-12 multidrug efflux protein YdhE expressed in Escherichia coli AG100AX assessed as assessed as increase in ethidium bromide accumulation at 100 uM after 15 mins by fluorimetric assay; procedure, shortened: as §1

Compound | Kd [1] [µM] | Kd [2] [µM] | MIC (Escherichia coli [3]) [µg/mL] | Kd [4] [µM] | Kd [5] [µM] | Kd [6] [µM] | MIC (Escherichia coli [7]) [µg/mL] | MIC (Escherichia coli [8]) [µg/mL] | Kd [9] [µM] | Kd [10] [µM] | Activity (Neisseria gonorrhoeae [11]) | Activity [12] | Activity (Neisseria gonorrhoeae [13]) | inhibition (Neisseria gonorrhoeae [14]) | inhibition [15] | inhibition (Neisseria gonorrhoeae [16]) | inhibition [17]
CC/N=c1\cc2oc3cc(NCC)c(C)cc3c(-c3ccccc3C(=O)OCC)c-2cc1C.Cl [RHODAMINE 6G HYDROCHLORIDE] | 3.6 | 2.6 | 3.12 | 3 | 3.4 | 3 | 12.5 | 12.5 | 10.3 | 2.5 |  |  |  |  |  |  | 
CCn1cc(C(=O)O)c(=O)c2cc(F)c(N3CCNCC3)cc21 [NORFLOXACIN] |  |  | 0.008 (≈ 0.0251 µM) |  | 126 | 98.4 | 0.016 (≈ 0.0501 µM) | 0.032 (≈ 0.1 µM) |  |  | Active |  |  |  |  |  | 
CC[n+]1c(-c2ccccc2)c2cc(N)ccc2c2ccc(N)cc21.[Br-] [HOMIDIUM BROMIDE] |  |  | 7.81 |  | 12.3 | 9.8 | 15.6 | 15.6 |  |  | Active | Active | Active |  |  |  | 
O=C(O)c1cn(C2CC2)c2cc(N3CCNCC3)c(F)cc2c1=O [CIPROFLOXACIN] |  |  |  |  | 121 | 90.9 |  |  |  |  |  | Active | Active |  |  |  | 
N#CC(C#N)=NNc1cccc(Cl)c1 [CARBONYL CYANIDE M-CHLOROPHENYLHYDRAZONE] |  |  | 6.25 (≈ 30.5 µM) |  |  |  | 6.25 (≈ 30.5 µM) | 6.25 (≈ 30.5 µM) |  |  |  |  |  | Active | Active | Active | Active
